Where two headings read alike, the source gives them in different places.
Experiments:
[1] = tested on: male gametes from stage V GAMs; assay: Dual gamete formation assay, male gamete formation; type: cell-based, Plasmodium falciparum; settings: Plasmodium falciparum, 24 h
[2] = tested on: female gametes from stage V GAMs; assay: Dual gamete formation assay, female gamete formation; type: cell-based, Plasmodium falciparum; settings: Plasmodium falciparum, 24 h
[3] = tested on: compound-exposed Pf GAMs in Anopheles stephensi mosquitoes; assay: Membrane-feeding assay with A. stephensi mosquitoes; type: in vivo, Plasmodium falciparum; settings: positive control at 3′ the GAM IC50, in words
Outline: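 Day-12 gametocytes were treated 3 days at 1x or 3x their late-stage IC50, with compound refreshed daily, then held 4 days without compound. Controls were 0.25% DMSO and methylene blue at 3x. Stage V cultures (50% Hct, 0.01–0.16% parasitemia) were membrane-fed for 30 min to A. stephensi, kept at 26°C and 78% RH. Midguts were dissected on day 7–8, stained with mercurochrome and oocysts counted blind. Prevalence is the percentage of mosquitoes with at least one oocyst.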

[4] = tested on: PfMDR1 mutant lines versus parental ABS parasites (Dd2-B2, FCB); assay: Drug susceptibility profiling of HHQ-resistant lines in ABS parasites; type: cell-based, Plasmodium falciparum; settings: for changes in susceptibility: all three lines: PfMDR1^edF1072L, PfMDR1^selY290F
[5] = tested on: Dd2-B2 late rings; assay: Hb endocytosis by Western blot; type: cell-based, Plasmodium falciparum; settings: 5′ the IC50 for 5 h, normalized to DMSO control
Outline: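 Sorbitol-synchronized parasites were exposed to test compound at 5x IC50 for 5 h, starting at the late ring stage. Lysates were blotted to nitrocellulose and probed overnight at 4°C with rabbit anti-human Hb (1:5,000) and anti-β-actin (1:2,000). Detection was by ECL. Hb band intensities were normalized to β-actin and compared with untreated controls. Repeated on 3–4 independent occasions.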

CN(C)c1ccc2nc3ccc(=[N+](C)C)cc-3sc2c1 [Methylene Blue, methylene blue]
IC50 ([1]; read-out: Mean IC50 (lower 95% CI - upper 95% CI) Male carry-over): 61.5 nM
IC50 ([1]; read-out: Mean IC50 (lower 95% CI - upper 95% CI) Male wash-out): 147 nM
IC50 ([2]; read-out: Mean IC50 (lower 95% CI - upper 95% CI) Female carry-over): 162 nM
IC50 ([2]; read-out: Mean IC50 (lower 95% CI - upper 95% CI) Female wash-out): 846 nM
transmission-blocking activity [3]: maximal

C=C[C@H]1C[N@@]2CC[C@H]1C[C@H]2[C@H](O)c1ccnc2ccc(OC)cc12 [QN, quinine]
fold increased susceptibility compared to wild-type Dd2-B2 ([4]; GNF-Pf-5668-3C4D2 line (four pfmdr1 copies + F1072L (AB 69%))): 1.7 fold
fold higher susceptibility versus Dd2-B2 ([4]; PfMDR1^edF1072L): 3.6 fold
fold increased susceptibility versus Dd2-B2 ([4]; PfMDR1^edS1075I): 5.1 fold
fold higher susceptibility versus Dd2-B2 ([4]; PfMDR1^selY290F (GNF-Pf-5660-2B6H1)): 3.7 fold
susceptibility in GNF-Pf-5668-3C4D2 compared to PfMDR1^edF1072L ([4]; i.e. higher IC50 values): decreased susceptibility

CC1(C)N=C(N)N=C(N)N1OCCCOc1cc(Cl)c(Cl)cc1Cl [WR99210]
reduction of Hb levels within parasites [5]: no significant changes

CCNCc1cc(Nc2ccnc3cc(Cl)ccc23)ccc1O [md-ADQ, md-amodiaquine]
changes in susceptibility ([4]; PfMDR1^edS1075I): no changes

CCNCCCC(C)Nc1ccnc2cc(Cl)ccc12 (stereo not drawn) [md-CQ, monodesethyl-CQ]
changes in susceptibility ([4]; PfMDR1^edS1075I): no changes

Clc1ccc2c(N3CCN(CCCN4CCN(c5ccnc6cc(Cl)ccc56)CC4)CC3)ccnc2c1 [piperaquine]
changes in susceptibility ([4]; PfMDR1^edS1075I): no changes

ferroquine
changes in susceptibility ([4]; PfMDR1^edS1075I): no changes

Source: publication PMC5708124 (Nature microbiology, 2017)
